Bioassay records from PubChem.
LMPTP inh: blocks human LMPTP phosphatase; recombinant LMPTP-A, OMFP fluorogenic substrate, fluorescence intensity; 360,000 tested, 0.22% active; inhibition, % at 20 µM; P24666;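 active means compounds that cut the enzyme signal by at least half of the control window in the single-dose screen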;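 further: plate controls were DMSO wells with enzyme plus substrate for no effect and substrate without enzyme for full effect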
Target sequence (P24666 whole entry, looked up): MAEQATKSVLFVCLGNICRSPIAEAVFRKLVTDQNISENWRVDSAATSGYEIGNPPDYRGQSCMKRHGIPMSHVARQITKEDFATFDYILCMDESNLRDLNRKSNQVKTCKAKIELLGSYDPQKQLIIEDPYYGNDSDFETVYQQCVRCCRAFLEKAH
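Assay system: LMPTP-A enzyme. Input: 0.625 nM LMPTP-A final. Probe or stimulus: 400 µM OMFP. Compound dosing: single 20 µM dose. Schedule: 50 min dark incubation at room temperature. Detection: fluorescence intensity of OMFP turnover product. Read-out: percent inhibition versus substrate-only and uninhibited controls. Benchmarks: no-enzyme low control, uninhibited high control.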
Scp1 inh: inhibitors of human Scp-1 phosphatase. Q9GZU7. Recombinant Scp1, phosphopeptide, malachite green phosphate absorbance. inhibition, % at 20 µM. 340,000 tested, 0.88% active. AID 493091;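 active means inhibition above about 50% at 20 µM, limit read from the data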;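 further: plate controls were DMSO wells with enzyme for no effect and wells lacking enzyme for full effect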
Target sequence (Q9GZU7 76-261 limits assumed): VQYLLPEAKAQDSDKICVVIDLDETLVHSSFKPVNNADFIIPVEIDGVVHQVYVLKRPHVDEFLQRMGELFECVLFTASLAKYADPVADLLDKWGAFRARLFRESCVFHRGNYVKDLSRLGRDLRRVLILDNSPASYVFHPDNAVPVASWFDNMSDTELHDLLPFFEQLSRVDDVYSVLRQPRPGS
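System: SCP-1 catalytic domain; Reagent: Phospho 17-mer peptide substrate; Doses: one concentration, 20 µM, with 1.0% DMSO; Incubation: 45 min room-temperature reaction, 5 min colour, 30 min stabiliser; Signal: Phosphate-binding colour reagent, absorbance read at 630 nm.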
SUMO1-SIM PPI: alters human SUMO1 binding to SIM partners | inhibition, % at 20 µM | P63165 | 360,000 tested, 0.33% active | SUMO1 binding to a labelled peptide, TR-FRET, 1 h; in the data active means inhibition above about 37%
Target sequence (P63165 whole entry, looked up): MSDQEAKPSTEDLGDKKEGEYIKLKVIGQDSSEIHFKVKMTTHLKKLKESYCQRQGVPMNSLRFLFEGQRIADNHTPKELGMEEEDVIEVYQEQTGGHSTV
HKDC1 inh: HKDC1 (human) hexokinase inhibition | Q2TB90 | recombinant HKDC1, G6PDH/diaphorase resazurin coupled fluorescence | inhibition, % at 20 µM | 340,000 tested, 0.16% active | AID 493160;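 active means inhibition above about 35% when tested at 20 µM, limit read from the data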;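 further: plate controls were DMSO wells with enzyme for no effect and DMSO wells lacking enzyme for full effect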
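Test system: recombinant HKDC1 (HK5) hexokinase enzyme, produced in-house; Amount: enzyme 5 µg/mL final; Buffer or medium: Tris pH 8.0 buffer with MgCl2, Tween-20, BSA, BME; Reagent: glucose and ATP substrates; Doses: 20 µM test compound, 1% DMSO; Incubation: 90 min reaction incubation at room temperature, dark; Detection: resorufin fluorescence at 613 nm.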
DNMT1 block: blocks human DNA methyltransferase DNMT1; DNMT1 molecular beacon, Hinp1I cleavage, fluorescence; inhibition (reported as % activation of signal), % at 10 µM; 360,000 tested, 0.83% active; P26358; AID 588458; in the data active means inhibition above about 50%
STEP block: STEP (human) phosphatase inhibition; 360,000 tested, 0.25% active; inhibition, % at 20 µM; AID 588621; recombinant STEP, OMFP fluorogenic substrate, fluorescence;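 active means inhibition at 20 µM, scaled per plate between control wells, above about 37%, limit read from the data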;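 further: 0% = DMSO with enzyme and substrate and 100% = substrate only without enzyme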
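Also added – OMFP at 25 µM · Test system – STEP tyrosine phosphatase · Technique – FITC-channel fluorescence of OMFP product · Schedule – 20 min at room temperature, dark · Evaluation – control-normalized % inhibition with plate pattern correction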
An asterisk follows results filed as active; x = no result shown; ! = not active in a repeat. Compounds with a hit are over-represented: about 1.8% of the library has one in this group of screens.

SMILES	LMPTP inh	Scp1 inh	SUMO1-SIM PPI	HKDC1 inh	DNMT1 block	STEP block
C=Cc1c(C)c2cc3[nH]c(cc4nc(cc5nc(cc1[nH]2)C(C)=C5CCC(=O)O)C(CCC(=O)O)=C4C)c(C)c3C=C	5	64*!	112*!	3	79*	1
O=c1c2c([N+](=O)[O-])cc([N+](=O)[O-])cc2sn1-c1ccc(Br)cc1	-1	94*	-18	7	-15	0
Nc1nc(SCC(=O)NC2CCCCC2)n[nH]1	-1	-4	2	2	2	0
Nc1ccn(Cc2ccc(F)cc2)n1	-1	1	76*	0	0	-2
N=C(N)c1ccc(OCCCCCOc2ccc(C(=N)N)cc2)cc1	58*	-9	-65	-3	20	-3
COc1cc(O)cc(O)c1C(=O)/C=C/c1ccccc1	2	-4	7	7	0	2
O=C(ONc1ccc(N=NC(=O)c2ccccc2O)cc1)c1ccccc1	22	91*	-18	34	4	-1
OCCN1CCN(C(=S)Nc2ccc(SC(F)F)cc2)CC1	-2	-11	1	9	2	4
CC(Cc1c[nH]c2ccccc12)C(=O)O (centres undefined)	0	66*	-2	-2	73*	5
O=C(COC(=O)CCc1ccccc1)NNC(=O)c1ccccc1	-1	-4	-1	1	9	2
CN1/C(=C/C=C(C#N)C#N)C=Cc2ccccc21	16	-16	57*	-4	-1	0
CC(=O)Nc1ccc(NC(=O)c2cc(-c3ccc(C)cc3O)n[nH]2)cc1	0	2	74*	0	-6	3
CC(/C=C1\SC(=S)N(CCCC(=O)Nc2ccc(C(=O)O)cc2)C1=O)=C\c1ccccc1	49*	-11	9	-5	48	2
NS(=O)(=O)c1cccc(NC(=O)c2cccc(N3C(=O)c4ccccc4C3=O)c2)c1	2	-8	-17	-4	-3	-2
CCCN1CCc2c(sc(NC(=S)NC(=O)c3ccccc3)c2C#N)C1	59*	-8	-23	-4	1	-58
C[C@H](O)[C@@]1(O)CC[C@H]2[C@@H]3CC[C@@H]4C[C@H](O)CC[C@]4(C)[C@H]3CC[C@@]21C	0	-4	7	-4	-2	-6
COCCNC(=O)C1(C)CCCN(Cc2ccc3ccccc3c2Br)C1 (centres undefined)	-1	x	-4	x	1	0
O=C(CCc1ccccn1)N1CCCC(N2CCN(c3cccc(C(F)(F)F)c3)CC2)C1 (centres undefined)	0	-6	-1	-7	0	-5
COc1ccc(C(C)(C)C)cc1NC(=O)CCCN1C(=O)NC(C)(C)C1=O	-1	-5	2	-2	-3	1
Oc1[nH]c2ccccc2c1N=Nc1ccccc1Cl	-1	7	-3	0	54*	-4
COc1cc(OC)c2c(O)c3c(c(-c4c5c(c(O)c6c(OC)cc(OC)cc46)CO[C@@H](C)[C@H]5O)c2c1)[C@H](O)[C@H](C)OC3	51*	55*	13	10	100*	-2
CCCCN(C)C(=O)c1sc(=O)n(Cc2ccccc2C#N)c1C	0	x	0	x	2	-2
COc1ccc(Cl)cc1NC(=O)CN(C)C(=O)c1cccc(S(=O)(=O)N2CCN(C)CC2)c1	-1	-5	-5	3	-8	1
N#C/C(=C\c1ccc(OCc2ccccc2)cc1)C(=O)Nc1ccc(C(=O)O)cc1	x	85*	x	5	x	x
O=C(Nc1nccs1)c1cn(-c2ccccc2)nc1-c1ccncc1	1	-3	44*	-9	-1	4
O=C(NC(c1ccc(-c2ccccc2)cc1)c1cnccn1)C1CCN(Cc2cccs2)CC1 (centres undefined)	-1	x	-3	x	-5	1
CC1CC(=O)C(C(C2=C(O)CC(C)CC2=O)c2ccccc2)=C(O)C1 (centres undefined)	0	4	0	-1	9	4
